Measurements reported in ChEMBL document CHEMBL3351828, “Design and optimization of highly-selective fungal CYP51 inhibitors” (Bioorg Med Chem Lett, 2014).
≈ marks a conversion by molar mass, not a printed value.

Key:
[1] = system: Candida albicans; assay: Antifungal activity against Candida albicans by broth macrodilution method; format: functional
In short: (§1)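 MIC against standard ATCC isolates determined under CLSI guidelines, M27-A3 for yeasts. […] Units μg/mL.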

[2] = target: Cytochrome P450 3A4 (Homo sapiens, UniProt P08684); assay: Inhibition of CYP3A4 in human hepatocytes using testosterone as substrate by HPLC/MS/MS method; format: ADME, cell-based, Hepatocyte
Sequence of Cytochrome P450 3A4 (P08684 whole entry): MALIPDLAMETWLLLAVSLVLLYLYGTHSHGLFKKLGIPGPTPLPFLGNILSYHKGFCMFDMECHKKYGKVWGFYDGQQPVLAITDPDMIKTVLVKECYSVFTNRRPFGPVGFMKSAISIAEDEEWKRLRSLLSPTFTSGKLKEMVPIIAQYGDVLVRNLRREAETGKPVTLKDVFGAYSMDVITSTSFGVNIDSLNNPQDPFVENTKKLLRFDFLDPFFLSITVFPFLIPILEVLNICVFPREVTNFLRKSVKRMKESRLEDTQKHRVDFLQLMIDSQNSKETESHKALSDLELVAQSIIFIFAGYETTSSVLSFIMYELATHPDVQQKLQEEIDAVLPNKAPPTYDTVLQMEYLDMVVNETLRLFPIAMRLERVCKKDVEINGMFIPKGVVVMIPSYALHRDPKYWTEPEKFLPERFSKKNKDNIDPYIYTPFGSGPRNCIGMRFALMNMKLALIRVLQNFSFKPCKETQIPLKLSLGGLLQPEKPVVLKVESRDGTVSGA

[3] = system: Candida albicans; assay: Antifungal activity against Candida albicans R303 infected in CD-1 mouse assessed as reduction of kidney fungal burden at 10 mg/kg, po administered 2 hrs post infection on day 1 measured on day 2 relative to vehicle-treated control; format: functional
In short: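 Female CD-1 mice (7 weeks, 18-25 g) made neutropenic with IP cyclophosphamide 150 mg/kg at 4 and 1 days before tail-vein inoculation with C. albicans R303. Single oral dose 2 h post-infection on day 1. Kidneys harvested day 2, homogenized in PBS, serially diluted and plated on SDA for CFU/kidney. Read-out: percent reduction in kidney fungal burden versus vehicle-treated controls.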

[4] = system: Trichophyton rubrum; assay: Antifungal activity against Trichophyton rubrum by broth macrodilution method; format: functional; in short: as §1
[5] = system: Candida albicans; assay: Antifungal activity against Candida albicans R303 infected in CD-1 mouse assessed as reduction of kidney fungal burden at 50 mg/kg, po administered 2 hrs post infection on day 1 measured on day 2 relative to vehicle-treated control; format: functional
In short: (§2)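 Female CD-1 mice (7 weeks, 18-25 g) made neutropenic with IP cyclophosphamide (150 mg/kg) on days 4 and 1 before tail-vein inoculation with C. albicans R303. Single oral dose given 2 h after infection on day 1. Kidneys harvested day 2 and homogenized in PBS. CFU/kidney counted on SDA plates from serial dilutions. Percent reduction taken versus vehicle-treated controls. Fluconazole used as positive control.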

[6] = Selectivity index, ratio of IC50 for human hepatocytes CYP3A4 to MIC for Trichophyton rubrum; parameters: species or system Hepatocyte
In short: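 CYP3A4 IC50 measured in pooled human hepatocyte microsomes with 150 μM testosterone as substrate, a concentration equal to the Km determined in the same lab. […] Selectivity index calculated as CYP3A4 IC50 (μM) divided by T. rubrum MIC (μg/mL).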

[7] = target: Lanosterol 14-alpha demethylase (Candida albicans (strain SC5314 / ATCC MYA-2876) (Yeast), UniProt P10613); assay: Binding affinity to Candida albicans CYP51
Sequence of Lanosterol 14-alpha demethylase (P10613 whole entry): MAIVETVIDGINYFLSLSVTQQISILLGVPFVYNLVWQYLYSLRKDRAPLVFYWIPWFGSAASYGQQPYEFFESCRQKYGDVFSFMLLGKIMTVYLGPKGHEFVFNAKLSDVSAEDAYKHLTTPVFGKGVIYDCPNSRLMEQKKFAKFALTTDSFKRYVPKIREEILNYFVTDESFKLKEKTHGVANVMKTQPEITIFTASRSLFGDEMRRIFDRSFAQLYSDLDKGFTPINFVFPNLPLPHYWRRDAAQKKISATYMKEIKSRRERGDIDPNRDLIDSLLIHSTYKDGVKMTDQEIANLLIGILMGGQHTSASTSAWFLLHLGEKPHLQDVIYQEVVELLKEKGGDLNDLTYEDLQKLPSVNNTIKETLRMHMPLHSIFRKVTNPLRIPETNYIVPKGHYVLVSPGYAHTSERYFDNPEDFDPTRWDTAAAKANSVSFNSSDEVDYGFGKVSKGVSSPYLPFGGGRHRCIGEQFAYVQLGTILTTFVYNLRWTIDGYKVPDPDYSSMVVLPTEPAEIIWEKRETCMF

[8] = Selectivity for yeast CYP51 over human CYP51
[9] = target: Cytochrome P450 2C9 (Homo sapiens, UniProt P11712); assay: Inhibition of CYP2C9 (unknown origin); format: ADME
Sequence of Cytochrome P450 2C9 (P11712 whole entry): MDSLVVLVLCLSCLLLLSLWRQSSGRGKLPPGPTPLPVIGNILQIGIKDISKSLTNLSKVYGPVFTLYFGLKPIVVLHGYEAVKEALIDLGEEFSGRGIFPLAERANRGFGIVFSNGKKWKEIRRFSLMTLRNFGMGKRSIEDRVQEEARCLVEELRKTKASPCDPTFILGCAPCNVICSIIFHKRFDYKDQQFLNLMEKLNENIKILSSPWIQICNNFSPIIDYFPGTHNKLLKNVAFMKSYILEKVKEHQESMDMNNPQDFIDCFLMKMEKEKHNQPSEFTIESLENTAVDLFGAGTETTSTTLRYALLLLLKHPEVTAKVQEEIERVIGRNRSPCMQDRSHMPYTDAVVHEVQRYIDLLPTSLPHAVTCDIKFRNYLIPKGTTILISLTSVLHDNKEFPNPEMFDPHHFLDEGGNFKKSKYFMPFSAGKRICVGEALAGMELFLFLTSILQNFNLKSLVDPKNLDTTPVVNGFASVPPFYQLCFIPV

[10] = target: Cytochrome P450 2C19 (Homo sapiens, UniProt P33261); assay: Inhibition of CYP2C19 (unknown origin); format: ADME
Sequence of Cytochrome P450 2C19 (P33261 whole entry): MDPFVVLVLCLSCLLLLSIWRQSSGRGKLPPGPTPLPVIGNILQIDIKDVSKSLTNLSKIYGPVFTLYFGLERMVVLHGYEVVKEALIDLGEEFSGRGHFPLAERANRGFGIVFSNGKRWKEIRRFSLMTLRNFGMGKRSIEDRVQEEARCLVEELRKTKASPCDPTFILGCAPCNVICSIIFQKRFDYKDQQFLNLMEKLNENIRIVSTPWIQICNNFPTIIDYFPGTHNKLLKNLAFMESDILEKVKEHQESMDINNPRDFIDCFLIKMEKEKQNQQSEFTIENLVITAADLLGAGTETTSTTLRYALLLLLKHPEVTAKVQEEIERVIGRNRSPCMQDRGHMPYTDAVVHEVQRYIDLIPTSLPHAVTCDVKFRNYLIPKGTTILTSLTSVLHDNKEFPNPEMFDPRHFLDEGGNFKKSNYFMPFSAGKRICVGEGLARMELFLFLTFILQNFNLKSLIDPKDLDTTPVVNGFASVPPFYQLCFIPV

[11] = Metabolic stability in human liver microsomes after 2 hrs; format: ADME; conditions: read-out: Stability
[12] = Half life in po dosed human; format: ADME, organism-based; conditions: in vivo
[13] = system: Candida albicans; assay: Antifungal activity against Candida albicans infected in mouse candidiasis model assessed as reduction of kidney fungal burden at 10 mg/kg, po; format: functional; parameters: scale not given: the % may be the effect or the level left
[14] = system: Trichophyton mentagrophytes; assay: Antifungal activity against Trichophyton mentagrophytes infected in guinea pig dermatophytosis model assessed as mycological efficacy at 10 mg/kg, po administered for 9 days; format: functional
[15] = system: Candida albicans; assay: Antifungal activity against Candida albicans R303 infected in CD-1 mouse assessed as reduction of kidney fungal burden at 20 mg/kg, po administered 2 hrs post infection on day 1 measured on day 2 relative to vehicle-treated control; format: functional; in short: as §2

Compound | MIC50 [1] [µg/mL] | IC50 [2] [µM] | further results
C[C@@H](c1ncncc1F)[C@](O)(Cn1ccnc1)c1ccc(F)cc1F | 0.5 (≈ 1.44 µM) | 0.8 | –
OC(Cn1cnnn1)(c1ccc(F)cc1F)C(F)(F)c1ccc(-c2ccc(F)cc2)cn1 (stereo not given) | 0.016 (≈ 0.0358 µM) | – | Efficacy [3]: 99%
C[C@@H](c1ncncc1F)[C@](O)(Cn1cncn1)c1ccc(F)cc1F [VORICONAZOLE] | 0.06 (≈ 0.172 µM) | – | –
CCC(C)n1ncn(-c2ccc(N3CCN(c4ccc(OCC5COC(Cn6cncn6)(c6ccc(Cl)cc6Cl)O5)cc4)CC3)cc2)c1=O (stereo not given) [ITRACONAZOLE] | 0.016 (≈ 0.0227 µM) | – | MIC50 [4]: 0.062 µg/mL (≈ 0.0879 µM)
OC(Cn1cnnn1)(c1ccc(F)cc1F)C(F)(F)c1ccccn1 (stereo not given) | 0.25 (≈ 0.708 µM) | 136 | Efficacy [5]: 98%
C[C@@H](c1ncncc1F)[C@](O)(Cn1ncnn1)c1ccc(F)cc1F | 8 (≈ 22.8 µM) | 46 | –
O[C@@](Cn1cnnn1)(c1ccc(F)cc1F)C(F)(F)c1ccc(-c2ccc(OC(F)(F)F)cc2)cn1 | ≤ 0.001 | 79 | MIC50 [4]: ≤ 0.001 µg/mL; Selectivity Index [6]: >79000
O[C@@](Cn1cnnn1)(c1ccc(F)cc1F)C(F)(F)c1ccc(-c2ccc(C(F)(F)F)cc2)cn1 | ≤ 0.001 | 54 | MIC50 [4]: 0.002 µg/mL (≈ 0.00402 µM); Selectivity Index [6]: 27000
O[C@@](Cn1cnnn1)(c1ccc(F)cc1F)C(F)(F)c1ccc(-c2ccc(OCC(F)(F)F)cc2)cn1 [OTESECONAZOLE] | ≤ 0.001 | 65 | MIC50 [4]: ≤ 0.001 µg/mL; Selectivity Index [6]: >65000; Kd [7]: ≤ 0.039 µM; Selectivity ratio [8]: > 2200; IC50 [9]: 99 µM; IC50 [10]: 72 µM; remaining at 2 h [11]: > 99%; half-life [12]: > 24 h; Activity [13]: 99%; Activity [14]: 86%
C[C@@H](c1ncncc1F)[C@](O)(Cn1cnnn1)c1ccc(F)cc1F | 1 (≈ 2.85 µM) | 32 | –
O[C@@](Cn1cnnn1)(c1ccc(F)cc1F)C(F)(F)c1ccc(Cl)cn1 | 0.25 (≈ 0.645 µM) | 74 | Efficacy [5]: 100%
C[C@@H](c1ncncc1F)[C@](O)(Cn1ccnn1)c1ccc(F)cc1F | > 16 | 8 | –
N#Cc1ccc(-c2ccc(C(F)(F)C(O)(Cn3cnnn3)c3ccc(F)cc3F)nc2)cc1 (stereo not given) | ≤ 0.016 | 16 | Efficacy [5]: 100%
C[C@@H](c1ncncc1F)[C@](O)(Cn1cnnc1)c1ccc(F)cc1F | > 16 | 51 | –
OC(Cn1cncn1)(Cn1cncn1)c1ccc(F)cc1F [FLUCONAZOLE] | – | – | Efficacy [3]: 99%
O[C@@](Cn1cnnn1)(c1ccc(F)cc1F)C(F)(F)c1ccc(-c2ccc(Cl)cc2)cn1 | ≤ 0.001 | 36 | MIC50 [4]: 0.004 µg/mL (≈ 0.00862 µM); Selectivity Index [6]: 9000
OC(Cn1cnnn1)(c1ccc(F)cc1F)C(F)(F)c1ccc(OCC(F)(F)F)cn1 (stereo not given) | 0.06 (≈ 0.133 µM) | 72 | Efficacy [5]: 81%
OC(Cn1cnnn1)(c1ccc(F)cc1F)C(F)(F)c1ccc(-c2ccc(C(F)(F)F)cc2)cn1 (stereo not given) | ≤ 0.016 | > 60 | Efficacy [15]: 94%
